What was measured:
Lipid bilayer [1] = assay: Membrane disrupting activity in large unilamellar vesicles assessed as calcein AM dye leakage at 10 uM by fluorescence assay relative to control; type: physicochemical
Method in brief: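 Calcein-loaded POPC or POPC/cholesterol (9:1 mol ratio) LUVs, with excess dye removed by Sepharose 4B gel filtration in Tris-HCl pH 7.5 containing 1 mM EDTA and 150 mM NaCl. Lipid at 27 μM in PBS. Fluorescence (ex 490/em 517 nm) read before and after adding compound. Triton X-100 was then added to define 100% leakage.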

Aspergillus niger = assay: Antifungal activity against Aspergillus niger NBRC 31032 after 2 days by paper disk method; type: functional
Method in brief: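 A. niger grown 2 days at 25 °C in glucose/peptone broth, spread on agar of the same medium (1.5% agar). Samples in MeOH spotted on 8 mm paper disks, up to 60 μg/disk; after 2 days at 25 °C the inhibition zone was measured and minimum effective concentration recorded.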

Erythrocyte = assay: Hemolytic activity in human erythrocytes after 18 hrs by colorimetric method; type: ADME, cell-based
Method in brief: (§1)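 Human RBCs washed in PBS (pH 7.4) by centrifugation and diluted to a 1% suspension (~1.7 × 10^7 cells/mL). 190 μL suspension mixed with 10 μL sample (up to 80 μM) or PBS; water-lysed RBCs served as 100%. Incubated at 37 °C for 18 h, centrifuged, supernatant absorbance read at 450 nm. % hemolysis and EC50 taken from dose-response curves.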

Lipid bilayer [2] = assay: Membrane disrupting activity in POPC large unilamellar vesicles assessed as calcein AM dye leakage at 80 uM by fluorescence assay relative to control; type: physicochemical
Method in brief: (§2)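 Calcein-loaded LUVs of POPC or POPC/Chol (9:1 mol) freed of external dye on Sepharose 4B in Tris-HCl pH 7.5, EDTA, NaCl. Vesicles diluted in PBS to 27 μM lipid and fluorescence read (ex 490/em 517 nm). Sample added and fluorescence re-read, then Triton X-100 added to give 100% leakage.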

Lipid bilayer [3] = assay: Membrane disrupting activity in POPC/cholesterol large unilamellar vesicles assessed as calcein AM dye leakage at 80 uM by fluorescence assay relative to control; type: physicochemical; method in brief: as §2
Lipid bilayer [4] = assay: Membrane disrupting activity in POPC/cholesterol large unilamellar vesicles assessed as calcein AM dye leakage at 20 uM by fluorescence assay relative to control; type: physicochemical; method in brief: as §2
Lipid bilayer [5] = assay: Membrane disrupting activity in POPC large unilamellar vesicles assessed as calcein AM dye leakage at 20 uM by fluorescence assay relative to control; type: physicochemical; method in brief: as §2
[6] = Hemolytic activity in human erythrocytes at 20 uM after 18 hrs by colorimetric method; type: ADME, cell-based, Erythrocyte; conditions: read-out: Activity; method in brief: as §1

Compound	Activity (Lipid bilayer [1])	MEC (Aspergillus niger)	EC50 (Erythrocyte)	Activity (Lipid bilayer [2])	Activity (Lipid bilayer [3])	Activity (Lipid bilayer [4])	Activity (Lipid bilayer [5])	hemolysis at 18 h, 20 µM [6]
C=C/C=C/CC/C=C/C=C/C=C/CC/C=C/[C@H](O)[C@H](O)[C@@H]1O[C@@H]([C@H](O)[C@H](O)C(=C)CC[C@@H](O)[C@H]2C[C@@H](O)[C@@H](O)[C@H]([C@@H](O)[C@H](O)/C=C(\C)CC[C@H](O)C[C@H](O)[C@H](O)[C@@H](C)C[C@H](O)[C@@H](O)CCCCC[C@@H](O)CCC[C@@H](O)/C=C/C[C@@H](O)/C=C/C[C@@H](O)CO)O2)C[C@@H](O)[C@H]1O	100%							
C=CCC/C=C/C=C/C=C/CC/C=C/C(O)C(O)C1OC(C(O)C(O)C(=C)CCC(O)C2CC(O)C(O)C(C(O)C(O)/C=C(\C)CCC(O)CC(O)C(O)C(C)CC(O)C(O)CC(C)CC/C=C/CC(O)CO)O2)CC(O)C1O (stereo not given)		8 µg	1200 nM					
C=CCC/C=C/C=C/C=C/CC/C=C/C(O)C(O)[C@@H]1O[C@@H](C(O)C(O)C(=C)CCC(O)[C@H]2C[C@@H](O)[C@@H](O)[C@H](C(O)C(O)/C=C(\C)CCC(O)CC(O)C(O)C(C)CC(O)CC(C)/C=C(\C)CC(O)CC(C)CCC(O)CC(O)C(O)C(C)CC(O)CC(O)C(O)C(C)C(O)CCCC(O)CCCC(O)CCCC(O)/C=C/CC(O)/C=C/CO)O2)C[C@@H](O)[C@H]1O (stereo not given in full)		>15 µg	> 10000 nM	20%	20%	< 50%	< 50%	
C=CCC/C=C/C=C/C=C/CC/C=C/C(O)C(O)C1OC(C(O)C(O)C(=C)CCC(O)C2CC(O)C(O)C(C(O)C(O)/C=C(\C)CCC(O)CC(O)C(O)C(C)CC(O)CC(C)/C=C(\C)CC(O)CC(C)CC(O)C3CC(O)C(O)C(CC(O)CC(O)CO)O3)O2)CC(O)C1O (stereo not given)		6 µg	1700 nM					
C=CCC/C=C/C=C/C=C/CC/C=C/C(O)C(O)[C@@H]1O[C@@H](C(O)C(O)C(=C)CCC(O)[C@H]2C[C@@H](O)[C@@H](O)[C@H](C(O)C(O)/C=C(\C)CCC(O)CC(O)C(O)C(C)CC(O)CC(C)/C=C(\C)CC(O)CC(C)CCC(O)CC(O)C(O)C(C)C(O)CCCC(O)CCCC(O)CCCC(O)/C=C/CC(O)/C=C/CO)O2)C[C@@H](O)[C@H]1O (stereo not given in full)		>15 µg	1000 to 3000 nM	20%	20%	< 50%	< 50%	< 100%
C=CCC/C=C/C=C/C=C/CC/C=C/C(O)C(O)C1OC(C(O)C(O)C(=C)CCC(O)C2CC(O)C(O)C(C(O)C(O)/C=C(\C)CCC(O)CC(O)C(O)C(C)CC(O)C(O)CCCC(O)CCCC(O)CCCC(O)/C=C/CC(O)/C=C/CC(O)CO)O2)CC(O)C1O (stereo not given)		6 µg	2900 nM					
